# According to ChEMBL document CHEMBL2396601, “Synthesis and antiprotozoal activity of dicationic m-terphenyl and 1,3-dipyridylbenzene derivatives” (J Med Chem, 2013):
# Active and inactive are the calls of the source. No cut-off for these calls is given here.
# Columns and labels:
# [1] = system: Trypanosoma brucei rhodesiense; test: Antiprotozoal activity against Trypanosoma brucei rhodesiense STIB900 infected in NMRI mouse assessed as host mean survival days at 25 mg/kg, po qd for 4 days; type: functional
# How it was run: (§1)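 Acute-stage HAT mouse model infected with STIB900. Cure means survival to 60 days after infection with no parasitemia relapse. Mean survival days are counted from infection and use every mouse: relapsed mice, plus cured mice entered as >60 days.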
# [2] = system: Trypanosoma brucei rhodesiense; test: Antiprotozoal activity against Trypanosoma brucei rhodesiense STIB900 infected in NMRI mouse assessed as reduction of parasitemia relapse at 25 mg/kg, po qd for 4 days; type: functional, organism-based; design: dose 25 mg/kg
# How it was run: (§2)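 Mouse model of acute (early) stage HAT with T. b. rhodesiense STIB900, groups of 4 mice. Amidines dosed intraperitoneally, 4 daily doses of 5 mg/kg or single doses; prodrugs dosed orally, 4 daily doses of 25 mg/kg. Cure means survival to 60 days after infection with no parasitemia relapse. Mean survival days counts all mice, with cured mice scored as >60 days.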
# L6 = test: Cytotoxicity against rat L6 cells after 72 hrs by Alamar Blue assay; type: cell-based; settings: L6, 72 h
# How it was run: (§3)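 Uses T. b. rhodesiense STIB900, T. cruzi Tulahuen C2C4 LacZ intracellular amastigotes, or L6 rat myoblasts depending on line.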
# [3] = Selectivity index, ratio of IC50 for rat L6 cells to IC50 for Plasmodium falciparum K1; type: toxicity, cell-based; settings: L6 cells, read-out: Ratio IC50
# How it was run: (§4)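 Selectivity index is IC50 against L6 rat myoblast cells divided by IC50 against the named parasite.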
# Plasmodium falciparum = test: Antiprotozoal activity against chloroquine-resistant Plasmodium falciparum K1 after 48 hrs by [3H]-hypoxanthine incorporation assay; type: functional, organism-based
# [4] = Selectivity index, ratio of IC50 for rat L6 cells to IC50 for Trypanosoma cruzi Tulahuen C2C4; type: toxicity, cell-based; settings: read-out: Ratio IC50; how it was run: as §4
# Trypanosoma cruzi = test: Antiprotozoal activity against intracellular amastigote form of Trypanosoma cruzi Tulahuen C2C4 expressing LacZ infected in rat L6 cells after 48 hrs; type: functional, organism-based; settings: Tulahuen C2C4, L6, 48 h; how it was run: as §3
# [5] = Selectivity index, ratio of IC50 for rat L6 cells to IC50 for Trypanosoma brucei rhodesiense STIB900; type: toxicity, cell-based; settings: L6 cells, read-out: Ratio IC50; how it was run: as §4
# [6] = system: Trypanosoma brucei rhodesiense; test: Antiprotozoal activity against Trypanosoma brucei rhodesiense STIB900 after 72 hrs by Alamar Blue assay; type: functional, organism-based; how it was run: as §3
# [7] = system: Trypanosoma brucei rhodesiense; test: Antiprotozoal activity against Trypanosoma brucei rhodesiense STIB900 infected in NMRI mouse assessed as reduction of parasitemia relapse at 10 mg/kg, ip; type: functional, organism-based; design: dose 10 mg/kg; how it was run: as §2
# [8] = system: Trypanosoma brucei rhodesiense; test: Antiprotozoal activity against Trypanosoma brucei rhodesiense STIB900 infected in NMRI mouse assessed as reduction of parasitemia relapse at 5 mg/kg, ip qd for 4 days; type: functional, organism-based; design: dose 5 mg/kg; how it was run: as §2
# Mus musculus [9] = test: Toxicity in BALB/c mouse assessed as tremors measured after second dose at 30 mg/kg, ip qd for 5 days; type: organism-based; design: dose 30 mg/kg, route intraperitoneal; settings: in vivo, 120 h
# How it was run: (§5)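 Tolerability check before efficacy testing in uninfected BALB/c mice, groups of two, given 30 mg/kg ip daily for five days. Watched for overt toxicity signs such as tremors and hyperactivity after each dose. Mice showing adverse effects were euthanized.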
# [10] = Selectivity index, ratio of IC50 for rat L6 cells to IC50 for Leishmania amazonensis; type: toxicity, cell-based; settings: read-out: Ratio IC50; how it was run: as §4
# Leishmania amazonensis = test: Antiprotozoal activity against intracellular amastigote form of Leishmania amazonensis infected in CD1 mouse macrophages after 72 hrs by […]; type: functional, organism-based
# Mus musculus [11] = test: Toxicity in BALB/c mouse assessed as hyperactivity measured after first dose at 30 mg/kg, ip qd for 5 days; type: organism-based; design: dose 30 mg/kg, route intraperitoneal; settings: in vivo, 120 h; how it was run: as §5
# [12] = system: Trypanosoma brucei rhodesiense; test: Antiprotozoal activity against Trypanosoma brucei rhodesiense STIB900 infected in NMRI mouse assessed as host mean survival days at 10 mg/kg, ip; type: functional; settings: route intraperitoneal; how it was run: as §1
# [13] = system: Trypanosoma brucei rhodesiense; test: Antiprotozoal activity against Trypanosoma brucei rhodesiense STIB900 infected in NMRI mouse assessed as host mean survival days at 5 mg/kg, ip qd for 4 days; type: functional; settings: route intraperitoneal; how it was run: as §1
# [14] = system: Trypanosoma brucei rhodesiense; test: Antiprotozoal activity against Trypanosoma brucei rhodesiense STIB900 infected in NMRI mouse assessed as host mean survival days at 5 mg/kg, ip; type: functional; settings: route intraperitoneal; how it was run: as §1
# [15] = system: Trypanosoma brucei rhodesiense; test: Antiprotozoal activity against Trypanosoma brucei rhodesiense STIB900 infected in NMRI mouse assessed as reduction of parasitemia relapse at 5 mg/kg, ip; type: functional, organism-based; design: dose 5 mg/kg; how it was run: as §2
# [16] = Trypanosoma brucei, STIB900, 72 h
Compound,MSD [1] [days],IC50 (L6) [nM],selectivity ratio [3],"IC50 (Plasmodium falciparum; Plasmodium falciparum, K1) [nM]",selectivity ratio [4],IC50 (Trypanosoma cruzi) [nM],selectivity ratio [5],"IC50 [6, 16] [nM]",selectivity ratio [10],IC50 (Leishmania amazonensis) [nM],further results
Cl.Cl.N/C(=N\O)c1cccc(-c2cccc(-c3cccc(/C(N)=N\O)c3)c2)c1,7.25,5600,< 1,8230,< 1,11200,2,2550,,,Activity [2]: inactive
N=C(N)c1ccc(-c2cccc(-c3ccc(C(=N)N)cn3)c2)nc1,,,,,,,,,,,Activity [7]: Active; Activity [8]: Active
CN(C)CC(=O)O/N=C(\N)c1ccc(-c2cccc(-c3ccc(/C(N)=N\OC(=O)CN(C)C)cn3)c2)nc1,>52,62900,129,486,< 1,72300,6,9840,,,
Cl.Cl.Cl.N=C(Nc1cccc(-c2cc(Cl)cc(-c3cccc(NC(=N)c4ccccn4)c3)c2)c1)c1ccccn1,,2500,450,6,47,53,133,19,26,95,Activity (Mus musculus [9]): Toxic; Activity (Mus musculus [11]): Toxic
CO/N=C(/N)c1ccc(-c2cccc(-c3ccc(/C(N)=N\OC)cc3)c2)cc1.Cl.Cl,>34.25,19200,< 2,> 10000,< 1,92600,4,4440,,,
Cl.Cl.N=C(N)c1ccc(-c2cccc(-c3ccc(C(=N)N)cc3)c2)cc1,,31200,1280,24,< 1,71600,8490,4,,,MSD [12]: >60 days; MSD [13]: >60 days; Activity [7]: Active; Activity [8]: Active
CO/N=C(\N)c1cccc(-c2cccc(-c3cccc(/C(N)=N\OC)c3)c2)c1.Cl.Cl,17.25,20300,2,9310,< 1,24100,2,11300,,,Activity [2]: inactive
Cl.Cl.N=C(N)c1ccc(-c2cccc(-c3ccc(C(=N)N)nc3)c2)cn1,,22300,1480,15,< 1,43400,3720,6,,,MSD [13]: >60 days; Activity [8]: Active; MSD [14]: >60 days; Activity [15]: Active
CC(C)Oc1cc(NC(=N)c2ccccn2)ccc1-c1cc(Cl)cc(-c2ccccc2)c1,,9690,< 1,> 10000,2,4180,< 1,32400,10,933,
CC(C)Oc1ccc(NC(=N)c2ccccn2)cc1-c1cc(Cl)cc(-c2ccccc2)c1,,3770,1,3080,1,2980,< 1,12300,2,1880,
Cl.N=C(N)c1ccc(-c2cccc(-c3ccc(C(=N)N)cn3)c2)nc1,,,> 3760,,,,> 8820,,,,MSD [12]: >60 days; MSD [13]: >60 days; IC50 (Plasmodium falciparum): 40 nM; IC50 [6]: 17 nM
Cl.Cl.N=C(Nc1ccc(-c2cccc(-c3cccc(NC(=N)c4ccccn4)c3)c2)cc1)c1ccccn1,,2720,13,208,7,388,1,1940,22,123,Activity (Mus musculus [9]): Toxic; Activity (Mus musculus [11]): Toxic
Cl.Cl.N/C(=N/O)c1ccc(-c2cccc(-c3ccc(/C(N)=N\O)cc3)c2)cc1,>51.25,> 150000,,> 10000,,> 150000,> 14,10900,,,
C[C@@H]1[C@H](O)[C@@H](C)/C=C/C=C/C=C/C=C/C=C/C=C/C=C/[C@H](O[C@@H]2O[C@H](C)[C@@H](O)[C@H](N)[C@@H]2O)C[C@@H]2O[C@](O)(C[C@@H](O)C[C@@H](O)[C@H](O)CC[C@@H](O)C[C@@H](O)CC(=O)O[C@H]1C)C[C@H](O)[C@H]2C(=O)O [AMPHOTERICIN B],,,,,,,,,,124,
N=C(Nc1ccc(-c2cccc(-c3cccc(NC(=N)c4ccccc4)c3)c2)cc1)c1ccccc1,,2520,66,38,1,2140,4,635,3,907,
N=C(Nc1cccc(-c2cc(Cl)cc(-c3cccc(NC(=N)c4ccccc4)c3)c2)c1)c1ccccc1,,4100,58,71,2,2090,8,533,2,2430,
N=C(Nc1ccc(-c2cc(Cl)cc(-c3cccc(NC(=N)c4ccccc4)c3)c2)cc1)c1ccccc1,,2270,58,39,1,2040,13,178,2,1020,
CO/N=C(\N)c1ccc(-c2cccc(-c3ccc(/C(N)=N\OC)cn3)c2)nc1.Cl,>53.75,> 150000,> 42,3560,> 1,117000,> 6,26300,,,
